Article PMC7508919 (Molecular Therapy Oncolytics, 2020)
Entries after “also recorded” stand apart in the source; their conditions may differ.

Experiments:
[1] = system: GPR1; test: Phage clones binding to GPR1 by ELISA; design: species or system human; details: versus HEK293 pcDNA cells, Figure 2A
In short: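 A Ph.D.-7 library (diversity 2.8 × 109) was precleared, then panned for five rounds over stable GPR1-overexpressing HEK293 cells (2 × 10^5/well, seeded 24 h). Eluted clones were serially diluted and incubated with GPR1-overexpressing or empty-vector HEK293 cells. Phage ssDNA was then sequenced.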

[2] = target: T1, GPR1 (Homo sapiens, UniProt P46091); test: Immunofluorescence colocalization of FITC-LRH7-G5 with GPR1; format: cell-based; details: breast cancer cells; 1 μM FITC-labeled peptide, 2 h at RT, confocal microscopy
T1 sequence (P46091 1-355): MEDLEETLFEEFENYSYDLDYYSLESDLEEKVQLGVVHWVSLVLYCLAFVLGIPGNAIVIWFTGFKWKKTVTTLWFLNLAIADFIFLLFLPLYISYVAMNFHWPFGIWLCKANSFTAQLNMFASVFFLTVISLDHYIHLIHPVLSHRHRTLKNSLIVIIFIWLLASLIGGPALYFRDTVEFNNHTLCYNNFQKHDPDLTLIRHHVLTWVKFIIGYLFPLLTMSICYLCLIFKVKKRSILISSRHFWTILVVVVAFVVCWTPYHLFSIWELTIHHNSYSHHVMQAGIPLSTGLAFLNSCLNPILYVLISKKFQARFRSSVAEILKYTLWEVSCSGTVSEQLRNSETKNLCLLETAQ

[3] = system: GPR1; test: Calcium mobilization assay, GPR1-expressing cells; format: cell-based, human; details: Fluo-4 NW, Figure 2D
In short: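 HEK293 cells stably transfected with human GPR1 (pcDNA3.0 vector, G418 resistance), with empty-vector HEK293 as control, grown in DMEM with 10% FBS. […] Fluo-4 NW dye is used following the kit instructions. Reported as mean ± SD of three independent experiments.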

[4] = system: HEK293 pcDNA cells; test: Calcium mobilization assay, HEK293 pcDNA cells; format: cell-based; details: Fluo-4 NW, Figure 2D
In short: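 Stably transfected HEK293 cells carrying empty pcDNA3.0 vector (G418 resistance) served as the control line. Intracellular calcium was read with Fluo-4 NW dye following the kit protocol. Human recombinant chemerin was the agonist and test peptide the antagonist. Three independent experiments, mean ± SD.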

[5] = system: MDA-MB-231 cells; test: MTT cell viability / proliferation, MDA-MB-231; format: cell-based; details: 1 nM–100 μM, 24, 48 or 72 h, 0.04% FBS, Figure 3A
In short: (§1)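 Log-phase cells (DMEM, 10% FBS) are seeded at 5 × 10^3 cells/well for 24 h, then starved 12 h in 0.04% FBS medium. Serially diluted test peptide or scrambled peptide is added in the same medium. Viability is read by MTT at 24, 48 and 72 h. Mean ± SD of three independent experiments; one-way ANOVA versus 0 μM at each time.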

[6] = system: HCC1937 cells; test: MTT cell viability / proliferation, HCC1937; format: cell-based; details: 1 nM–100 μM, 24, 48 or 72 h, 0.04% FBS, Figure 3A
In short: as §1

[7] = system: T47D cells; test: MTT cell viability / proliferation, T47D; format: cell-based; details: 1 nM–100 μM, 24, 48 or 72 h, 0.04% FBS, Figure 3A
In short: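 T47D cells were maintained in RPMI with 10% FBS. Log-phase cells were seeded at 5 × 10^3 cells/well for 24 h, then starved in 0.04% FBS medium for 12 h. Serial dilutions of test peptide or scrambled peptide in 0.04% FBS medium were added for 24, 48 and 72 h before MTT read-out. Three independent experiments, mean ± SD. One-way ANOVA versus 0 μM at each time point.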

[8] = system: MDA-MB-231 cells; test: Colony formation assay, MDA-MB-231; format: cell-based; details: 1 month of treatment, Figure 3B
In short: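 MDA-MB-231-tomato cells were seeded at 1 × 10^3 cells/well in 6-well plates. They were exposed to indicated concentrations of test peptide or scrambled peptide. Fluorescent colonies were counted under a fluorescence microscope.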

[9] = system: MDA-MB-231 cells; test: Cell-cycle distribution by flow cytometry; format: cell-based; details: 24, 48 or 72 h, PI staining, Figure 3C
In short: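 MDA-MB-231 cells (DMEM, 10% FBS, 37°C, 5% CO2) are treated with serially diluted test peptide for 24, 48 or 72 h. Cells are stained with propidium iodide for 30 min at room temperature in the dark. Flow cytometry gives the percentages in G0/G1, S and G2/M. Mean ± SD of three independent experiments; one-way ANOVA versus control phases.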

[10] = system: MDA-MB-231 cells; test: Apoptosis by Annexin V/PI flow cytometry; format: cell-based; details: 24, 48 or 72 h, Annexin V-FITC/PI, Figure 3D
In short: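 MDA-MB-231 cells were grown in DMEM with 10% FBS at 37°C and 5% CO2. They were treated with serial dilutions of test peptide or scrambled peptide, then stained with FITC-Annexin V and PI for flow cytometry. Annexin V+/PI− (early) plus Annexin V+/PI+ (late) cells were scored as apoptotic. Three independent experiments, mean ± SD, one-way ANOVA.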

[11] = system: MDA-MB-231 cells; test: Transwell invasion assay, MDA-MB-231; format: cell-based; details: Matrigel-coated Transwell, 48 h, Figure 4
In short: (§2)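 Cells (2 × 104) were seeded in serum-free medium with serially diluted test peptide or scrambled peptide into Matrigel-coated upper Transwell chambers. The lower chamber held 10% FBS medium as chemoattractant. Incubation ran 48 h at 37°C, 5% CO2. Non-invaded cells were removed. Invaded cells were methanol-fixed for 10 min, stained with hematoxylin for 30 min, and counted. Three independent experiments, mean ± SD.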

[12] = system: HCC1937 cells; test: Transwell invasion assay, HCC1937; format: cell-based; details: Matrigel-coated Transwell, 48 h, Figure S4
In short: as §2

[13] = system: MDA-MB-231 cells; test: Transwell migration assay, MDA-MB-231; format: cell-based; details: 0.1 μM to 10 μM, 12 h, Figure 4
In short: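 Uncoated Transwell chambers were used. MDA-MB-231 cells were placed in the upper chamber in FBS-free medium with test peptide or scrambled peptide. The lower chamber held 10% FBS medium. Incubation ran 12 h at 37°C, 5% CO2. Unmigrated cells were wiped off. Migrated cells were methanol-fixed for 10 min, hematoxylin-stained for 30 min at RT, and counted by inverted microscopy. Three independent experiments, mean ± SD.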

[14] = system: HCC1937 cells; test: Transwell migration assay, HCC1937; format: cell-based; details: 12 h, Figure S4
[15] = system: TNBC cells; test: Western blot of cell-cycle, apoptosis and invasion proteins; format: cell-based; details: immunoblot, Figure 4D
[16] = system: PI3K/AKT pathway; test: Western blot of PI3K/AKT pathway; format: cell-based
[17] = system: MDA-MB-231 xenograft; test: MDA-MB-231 xenograft in nude mice; format: in vivo, nude BALB/c mice; details: MDA-MB-231 nude mice; i.p. daily, 25 days; n = 5–6 per group
In short: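 Female nude BALB/c mice, 4–6 weeks old, receive 7 × 10^6 MDA-MB-231-tomato cells in 100 μL PBS subcutaneously into the left axilla. Serially diluted test peptide or scrambled peptide is injected i.p. daily. Body weight and tumor size are recorded every 3 days, with volume = length × width² × 0.5, and IVIS bioluminescence is imaged twice weekly. Tumors are weighed at sacrifice; mean ± SD.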

[18] = system: HCC1937 xenograft; test: HCC1937 xenograft in nude mice; format: in vivo, nude BALB/c mice; details: i.p. daily, 25 days, n=5
In short: (§3)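 Female nude BALB/c mice, 4–6 weeks old, were randomised into five groups. Each received MDA-MB-231-tomato or HCC1937-tomato cells (7 × 106 in 100 μL PBS) s.c. into the left axilla. Serially diluted test peptide or scrambled peptide was given i.p. daily for 25 days. Body weight and tumor size were recorded every 3 days, with volume = length × width² × 0.5. IVIS imaging was done twice weekly. Tumors were weighed at sacrifice.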

[19] = system: tumor tissue; test: Histology/IHC of tumor tissue; format: in vivo, nude BALB/c mice
In short: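 Xenograft tumors were fixed in 4% PFA overnight, paraffin-embedded and sectioned. Sections were H&E-stained (×200, ×400) or immunostained for Ki-67, PCNA and vimentin using an IHC kit (×200). Groups were test peptide- or scrambled peptide-treated mice.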

[20] = system: tumor tissue; test: TUNEL assay of tumor tissue; format: in vivo, nude BALB/c mice; details: Figure 6C
In short: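 Xenograft tumor tissue was fixed in 4% PFA overnight and paraffin-embedded. Apoptotic cells in sections were detected with a FragEL DNA fragmentation kit (TUNEL) and imaged at ×200. Tumors came from test peptide- or scrambled peptide-treated mice.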

[21] = Body weight of nude mice, MDA-MB-231 model; format: in vivo, nude BALB/c mice; details: MDA-MB-231 nude mice; i.p. daily, 25 days; Figure 5F
In short: as §3

[22] = Body weight of nude mice, HCC1937 model; format: in vivo, nude BALB/c mice; details: i.p. daily, 25 days, Figure S5E
In short: as §3

[23] = system: GPR1; test: cAMP assay; format: cell-based, human; details: 10 nM huChemerin, 10 μM forskolin, 30 min at 37°C; mean ± SD, three independent experiments
In short: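 Stable GPR1-transfected and empty-vector HEK293 cells are seeded at 5 × 10^3 cells/well for 24 h. Cells are then exposed to serial dilutions of test peptide alone, forskolin plus chemerin, or forskolin, chemerin and peptide combined. cAMP is measured with a commercial kit.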

[24] = target: T1, GPR1; details: cited from earlier work
[25] = system: receptors CMKLR1 and GPR1; details: comparison of the two receptors; cited from earlier work
[26] = Gi class of heterotrimeric G proteins

MPRLPPA [LRH7-G5]
binding affinity of phage clones to GPR1 [1]: highest affinity | colocalization with GPR1 [2]: marked colocalization with GPR1 | effect on chemerin-induced calcium mobilization [3]: significantly decreased chemerin-induced calcium mobilization | effect on calcium mobilization in HEK293 pcDNA cells [4]: did not affect | effect on cell growth (MTT) [5]: significantly suppressed cell growth in a dose-dependent manner | effect on cell growth (MTT) [6]: significantly suppressed cell growth in a dose-dependent manner | effect on cell growth (MTT) [7]: little effect | effect on colony formation [8]: validated by colony formation assays | cell-cycle arrest [9]: arrested MDA-MB-231 cells at the G0/G1 phase boundary | induction of apoptosis [10]: induced their apoptosis | effect on invasion [11]: significantly suppressed | effect on invasion [12]: significantly suppressed | effect on migration [13]: significantly suppressed; also recorded: decreased migration | effect on migration [14]: significantly suppressed | Bcl-2 level ([15]; apoptosis regulator): decreased | Stat3 level ([15]; apoptosis regulator): decreased | cyclin D level ([15]; cell-cycle-related protein): decreased | MMP-2 level ([15]; invasion-related): decreased | MMP-9 level ([15]; invasion-related): decreased | N-cadherin level ([15]; invasion-related): decreased | Snail level ([15]; invasion-related): decreased | vimentin level ([15]; invasion-related): decreased | effect of peptide in coculture with AKT phosphorylation activator SC-79 ([16]; cocultured with SC-79): enhanced by the AKT agonist | effect of peptide in coculture with PI3K inhibitor wortmannin ([16]; cocultured with wortmannin): weakened by the PI3K inhibitor | phosphorylation of AKT ([16]; immunoblot): significantly decreased | phosphorylation of ERK ([16]; immunoblot): significantly decreased | tumor burden [17]: reduced the tumor burden in a dose-dependent manner | tumor volume ([18]; compared with control group): markedly decreased | tumor weight ([18]; compared with control group): markedly decreased | tumor growth ([18]; dose-dependent, bioluminescence): substantially suppressed tumor growth | tumor burden [18]: reduced the tumor burden in a dose-dependent manner | tumor necrosis (H&E) ([19]; H&E staining, Figure 6A): exhibited cellular necrosis | tumor cell growth (Ki-67, PCNA, vimentin staining) ([19]; IHC staining of Ki-67, PCNA, and vimentin, Figure 6B): decreased cell growth | cellular apoptosis in tumor (TUNEL) [20]: increase in cellular apoptosis; also recorded: induces apoptosis in tumors | mean body weight [21]: did not change significantly | body weight [22]: did not affect body weight

chemerin: human recombinant chemerin, R&D Systems; chemokine-like adipokine, GPR1 ligand
effect on forskolin-induced cAMP release [23]: suppressed forskolin-induced cAMP release | cAMP accumulation on GPR1 activation [24, 26]: inhibition of cyclic adenosine monophosphate (cAMP) accumulation | p42-p44 MAP kinases phosphorylation on GPR1 activation [24, 26]: phosphorylation of the p42-p44 MAP kinases | intracellular calcium release on GPR1 activation [24]: intracellular calcium release | binding affinities for CMKLR1 and GPR1 [25]: similar
